Test results published in ChEMBL document CHEMBL1157825, “1-(2-Ethoxyethyl)-1H-pyrazolo[4,3-d]pyrimidines as potent phosphodiesterase 5 (PDE5) inhibitors” (Bioorg Med Chem Lett, 2010).

test: Volume of distribution at steady state in Beagle dog at 0.2 to 0.5 mg/kg, iv; format: ADME, organism-based, Canis lupus familiaris; parameters: dose 0.2-0.5 mg/kg, route intravenous; conditions: in vivo, read-out: Vdss
Summary of the method: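 Single IV dose of 0.2–0.5 mpk given to 10 kg beagles. Half-life reported in h, clearance in mL/min/kg and Vdss in L/kg.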

Structure (SMILES)	Vd
CCOCCn1nc(CC)c2nc(N3CCC(N)CC3)nc(Nc3cc(C)ccn3)c21	50.4 L/kg
CCOCCn1nc(CC)c2nc(N3CCN(C)CC3)nc(Nc3cc(C)ccn3)c21	11.4 L/kg
CCOCCn1nc(CC)c2nc(N3CCC(C(=O)O)CC3)nc(Nc3cc(C)ccn3)c21	3.8 L/kg
